Source: ChEMBL document CHEMBL4229322, “Antibacterial Paramagnetic Quinones from Actinoallomurus” (2017)
≈ marks a conversion by molar mass, not a printed value. Calls of active or inactive are those of the source. No cut-off for these calls is given here.

What was measured:
Type in all cases: functional
Escherichia coli [1] = test: Antimicrobial activity against Escherichia coli ATCC 25922 by broth microdilution method
[2] = test system: Stenotrophomonas maltophilia; test: Antimicrobial activity against Stenotrophomonas maltophilia L3030 by broth microdilution method
[3] = test system: Staphylococcus haemolyticus; test: Antimicrobial activity against methicillin-sensitive Staphylococcus haemolyticus L1729 by broth microdilution method
[4] = test system: Mycolicibacterium smegmatis; test: Antimicrobial activity against Mycobacterium smegmatis str. MC2 155 by broth microdilution method
Staphylococcus aureus [5] = test: Antimicrobial activity against methicillin-resistant Staphylococcus aureus L1400 by broth microdilution method
Procedure, shortened: (§1)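 CLSI broth microdilution in Müller Hinton broth containing 20 mg/L CaCl2 and 10 mg/L MgCl2. Clinical isolates inoculated at 5 × 10^5 cfu/mL and incubated at 37 °C for 20−24 h. MIC read as the lowest inhibiting concentration.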

Escherichia coli [6] = test: Antimicrobial activity against delta-tolC containing Escherichia coli L4242 by broth microdilution method
Clostridioides difficile = test: Antimicrobial activity against Clostridium difficile L4013 by broth microdilution method
Streptococcus pyogenes [7] = test: Antimicrobial activity against Streptococcus pyogenes ATCC BAA 1402 by broth microdilution method
Enterococcus faecium [8] = test: Antimicrobial activity against VanA expressing Enterococcus faecium L569 by broth microdilution method
[9] = test system: Staphylococcus haemolyticus; test: Antimicrobial activity against methicillin-resistant Staphylococcus haemolyticus L1730 by broth microdilution method; procedure, shortened: as §1
Haemophilus influenzae = test: Antimicrobial activity against Haemophilus influenzae L3296 by broth microdilution method
Acinetobacter baumannii = test: Antimicrobial activity against Acinetobacter baumannii ATCC 13637 by broth microdilution method
Moraxella catarrhalis = test: Antimicrobial activity against Moraxella catarrhalis L3292 by broth microdilution method
[10] = test system: Lactobacillus delbrueckii; test: Antimicrobial activity against Lactobacillus delbrueckii ATCC 4797 by broth microdilution method
Streptococcus pyogenes [11] = test: Antimicrobial activity against Streptococcus pyogenes L49 by broth microdilution method
Staphylococcus aureus [12] = test: Antimicrobial activity against glycopeptide-intermediate resistant Staphylococcus aureus L3798 by broth microdilution method; procedure, shortened: as §1
Bacteroides fragilis = test: Antimicrobial activity against Bacteroides fragilis ATCC 25285 by broth microdilution method
Escherichia coli [13] = test: Antimicrobial activity against hyperpermeable Escherichia coli G1640 by broth microdilution method
Enterococcus faecium [14] = test: Antimicrobial activity against VanS expressing Enterococcus faecium L568 by broth microdilution method
Staphylococcus aureus [15] = test: Antimicrobial activity against glycopeptide-intermediate resistant Staphylococcus aureus L3797 by broth microdilution method; procedure, shortened: as §1
Streptococcus pyogenes [16] = test: Antimicrobial activity against Streptococcus pyogenes ATCC BAA 1407 by broth microdilution method
Staphylococcus aureus [17] = test: Antimicrobial activity against methicillin-sensitive Staphylococcus aureus ATCC 6538P by broth microdilution method
Pseudomonas aeruginosa = test: Antimicrobial activity against Pseudomonas aeruginosa ATCC 27853 by broth microdilution method
Cutibacterium acnes = test: Antimicrobial activity against Propionibacterium acnes ATCC 25476 by broth microdilution method

Compound	MIC (Escherichia coli [1])	MIC [2]	MIC [3]	MIC [4]	MIC (Staphylococcus aureus [5])	MIC (Escherichia coli [6])	MIC (Clostridioides difficile)	MIC (Streptococcus pyogenes [7])	MIC (Enterococcus faecium [8])	MIC [9]	MIC (Haemophilus influenzae)	MIC (Acinetobacter baumannii)	MIC (Moraxella catarrhalis)	MIC [10]	MIC (Staphylococcus aureus [12])	MIC (Bacteroides fragilis)	MIC (Escherichia coli [13])	MIC (Staphylococcus aureus [15])	MIC (Pseudomonas aeruginosa)	MIC (Cutibacterium acnes)	other results
COc1cc2c(=O)c3cc4c(=O)c(OC)cc(=O)c4c(O)c3c(=O)c2c2c1C(=O)OC2	Active	Active	Active	Active	Active	Active	Active	Active	Active	Active	Active	Active	Active	Active	Active	Active	Active	Active	Active	Active	MIC (Streptococcus pyogenes [11]): Active; MIC (Enterococcus faecium [14]): Active; MIC (Streptococcus pyogenes [16]): Active; MIC (Staphylococcus aureus [17]): Active
O=C1OCc2c1c(O)cc1c(=O)c3cc4c(=O)c(O)cc(=O)c4c(O)c3c(=O)c21	> 16 µg/mL	> 16 µg/mL	> 16 µg/mL	> 16 µg/mL	> 16 µg/mL	> 16 µg/mL	> 64 µg/mL	8 µg/mL (≈ 20.4 µM)	> 16 µg/mL	> 16 µg/mL	> 16 µg/mL	> 16 µg/mL	> 16 µg/mL	> 16 µg/mL	> 16 µg/mL	> 16 µg/mL	> 16 µg/mL	> 16 µg/mL	> 16 µg/mL	> 16 µg/mL	MIC (Streptococcus pyogenes [11]): 16 µg/mL (≈ 40.8 µM); MIC (Enterococcus faecium [14]): > 16 µg/mL; MIC (Streptococcus pyogenes [16]): 8 µg/mL (≈ 20.4 µM); MIC (Staphylococcus aureus [17]): > 16 µg/mL
CN[C@H](CC(C)C)C(=O)N[C@H]1C(=O)N[C@@H](CC(N)=O)C(=O)N[C@H]2C(=O)N[C@H]3C(=O)N[C@H](C(=O)N[C@H](C(=O)O)c4cc(O)cc(O)c4-c4cc3ccc4O)[C@H](O)c3ccc(c(Cl)c3)Oc3cc2cc(c3O[C@@H]2O[C@H](CO)[C@@H](O)[C@H](O)[C@H]2O[C@H]2C[C@](C)(N)[C@H](O)[C@H](C)O2)Oc2ccc(cc2Cl)[C@H]1O [VANCOMYCIN]	> 128 µg/mL	128 µg/mL (≈ 88.3 µM)	2 µg/mL (≈ 1.38 µM)	> 128 µg/mL		> 128 µg/mL	0.5 µg/mL (≈ 0.345 µM)		> 128 µg/mL	128 µg/mL (≈ 88.3 µM)	> 128 µg/mL	128 µg/mL (≈ 88.3 µM)	32 µg/mL (≈ 22.1 µM)	> 128 µg/mL	8 µg/mL (≈ 5.52 µM)	16 µg/mL (≈ 11 µM)	> 128 µg/mL	8 µg/mL (≈ 5.52 µM)	2 µg/mL (≈ 1.38 µM)	0.25 µg/mL (≈ 0.173 µM)	
GENTAMICIN	0.25 µg/mL	64 µg/mL		16 µg/mL		0.25 µg/mL					128 µg/mL	0.125 µg/mL	0.25 µg/mL				0.25 µg/mL				
CNc1cc(=O)c2c(O)c3c(=O)c4c5c(c(OC)cc4c(=O)c3cc2c1=O)C(=O)OC5	Active	Active	Active	Active	Active	Active	Active	Active	Active	Active	Active	Active	Active	Active	Active	Active	Active	Active	Active	Active	MIC (Streptococcus pyogenes [11]): Active; MIC (Enterococcus faecium [14]): Active; MIC (Streptococcus pyogenes [16]): Active; MIC (Staphylococcus aureus [17]): Active
